PostGolgi yeast – phenotypic screen on post-Golgi transport, primary screen | post-Golgi transport phenotypic cell assay | inhibition, % at 10 µM | hit rate 0.9% among 98,000 | AID 739, 2007;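 further: yeast cells grown in 1536-well plates; yeast grown about 18 h at 30C before absorbance read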
E coli WT exp – growth inhibitors of wild-type E. coli, primary screen, strain BW25113, expanded library, OD600; OD600 absorbance; growth inhibition, % at 100 µM; hit rate 0.15% among 98,000;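 active means growth inhibition above about 50% at one test dose, limit read from the data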;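 further: growth measured after 20 h incubation at 37 °C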
Cav3 T inh – Cav3.2 calcium influx blockers – cell-based, Fluo-4 calcium fluorescence, FDSS, MLSMR library, primary screen. Cav3.2-expressing cells; active compounds read low. B-score at 10 µM. hit rate 4% among 100,000;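 active means single-dose well whose peak fluorescence ratio is a statistical outlier from its plate by either plate-standardised score or position-corrected B-score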
Pyk2 oligo antag – antagonists of Pyk2 self-association, primary screen, Q293 cells, FERM NanoBiT luminescence, HTS; active compounds read low; z-score (the deposit names both 25 µM and 10 µM); hit rate 0.83% among 99,000;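 active means Z-score of -3 or lower, scaled per plate to the spread of control and sample wells; inactive means z-score above -3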;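 further: negative z-score means lost luminescence so less FERM oligomerization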
PostGolgi ctrl – growth inhibition of yeast control strain, primary screen, counter-screen for post-Golgi transport modulator project; inhibition, % at 10 µM; hit rate 5% among 98,000; efflux-deficient yeast background strain, growth absorbance A615, 16 h; AID 738, 2007
Ecoli tolC – growth inhibitors of E. coli tolC mutant, primary screen, strain BW25113 ΔtolC::kan, 384-well | OD615 | growth inhibition, % at 10 µM (by protocol) | hit rate 2.2% among 65,000 | AID 573, 2007;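 active means growth inhibition at or above a cutoff equal to the mean over every tested compound plus 3 SD, cut at about 60% in these data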;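 further: growth measured after 20 h incubation at 37 °C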
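Test system: E. coli BW25113 ΔtolC::kan bacteria | Medium: Kanamycin-containing LB broth (50 µg/mL) | Dosing: One dose of 10 µM final | Times: 20 h incubation with compound, 37 °C | Detection: Optical density read at 615 nm | Read-out basis: Percent growth inhibition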
Active calls of the source: *; . = no result given. Compounds with a hit are over-represented: about 8.7% of the library has one in this group of screens. Unless noted, no stated cut-off is given here; in the data, active means inhibition above about 30%; inactive means the rest.

SMILES	PostGolgi yeast	E coli WT exp	Cav3 T inh	Pyk2 oligo antag	PostGolgi ctrl	Ecoli tolC
CCOc1ccc(-c2n[nH]c(C)c2-c2ccccc2OC)c(O)c1	-6	-3	-0.61	-1.5	19	35
Cn1ncc(N=Cc2ccccc2)c1C(=O)Nc1cccc(Cl)c1	9	-7	0.017	0.07	14	.
Cn1cc(CC(=O)NCCCN2CCCC2=O)c2ccccc21	4	-1	0.81	.	4	-10
Brc1cccc(-c2nnc(SCc3ccon3)n2-c2ccccc2)c1	11	0	-4.6*	.	25	19
Cc1ccc2cc(CN(Cc3ccccc3)Cc3nnnn3C3CCCC3)c(=O)[nH]c2c1	-11	-18	.	-1.6	39*	73*
c1ccc(OCCCCn2cnc3ccccc32)cc1	0	23	-2.3	0.88	9	28
O=C(Cc1cccc2ccccc12)N/N=C/c1ccc(F)cc1	-9	-1	-4*	-0.14	-7	.
CCSc1nnc(NC(=O)c2cccs2)s1	-4	-16	1.1	-0.24	3	13
CCC(C)(C)NC(=O)C(c1ccc(C)cc1)N(Cc1ccco1)C(=O)Cn1nnc2ccccc21 (configuration not stated)	.	.	0.48	0.05	.	.
O=C(NS(=O)(=O)c1ccccc1)c1ccccc1O	-5	12	.	-0.4	-4	-1
CN(CCOc1ccc(-c2ccn(S(=O)(=O)c3ccc(Cl)cc3)n2)cc1)c1ccccn1	4	-9	-4.7*	1.1	5	.
Cc1[nH]n2c(=O)cc(-c3ccc([N+](=O)[O-])cc3)nc2c1-c1ccccc1	.	.	-4.4*	-0.59	.	.
Cn1nnnc1SCC(=O)Nc1ccccc1-c1ccccc1	16	3	-0.12	-0.73	2	-8
N#Cc1ccccc1Sc1ccccc1C(=O)N1CCOCC1	-3	-1	-0.44	-1.6	6	2
Cn1c2ccccc2c2cc(C(=O)NNS(=O)(=O)c3ccc(F)cc3)sc21	15	-3	-2.8	0.44	55*	.
O=C(CCN1CCc2ccccc2C1)Nc1ccccc1	-7	2	0.45	0.6	3	10
Fc1ccc(CN2CCCCCCC2)cc1	9	1	-0.87	-0.91	5	.
CCN1C(=S)SC(=O)C1=C1C=C(C)N(Cc2ccco2)C(C)=C1	-9	-5	.	0.94	38*	22
Cc1cc2c(cc(C(=O)OC(C(=O)NCc3ccco3)C(C)C)n2C)o1 (configuration not stated)	15	2	-0.085	0.04	14	33
c1ccc2c(c1)CCN(c1nc3cc4c(cc3s1)OCCO4)C2	-6	-7	-0.071	-1.4	11	65*
CCc1nn2c(=O)cc(CSc3nc4sc5c(c4c(=O)n3C)CCCC5)nc2s1	.	.	.	.	.	-1
CCSC1=C(C#N)C(c2ccc(F)cc2)CC(=O)N1 (configuration not stated)	0	6	0.72	.	10	4
Cc1cc(C)n(-c2nc(NCCCO)c3c4c(sc3n2)CCCC4)n1	16	11	-0.16	-0.6	35*	9
CCc1ccc(S(=O)(=O)NCCc2csc(-c3cccnc3)n2)s1	5	1	0.097	.	4	.
CCOC(=O)CC(=O)CSc1nc2sc(C)cc2c(=O)n1Cc1ccco1	-5	1	0.26	0.22	22	-6
SMILES	PostGolgi yeast	E coli WT exp	Cav3 T inh	Pyk2 oligo antag	PostGolgi ctrl	Ecoli tolC
COc1ccc(CN(C(=O)CSc2nnc(-c3ccccc3F)o2)c2ccc(F)cc2)cc1	26	-15	-4.8*	-1.8	13	21
Cc1csc(NC(=O)Cc2coc3cc(C)c(C(C)C)cc23)n1	3	-2	-6.1*	-1.2	27	.
COC(=O)C1=C(C(=O)OC)[C@@H]2N(C)c3ccccc3[C@@]23C[C@@H](CO)N(C(=O)NCCBr)C3=N1	.	.	-3.7	.	.	.
CCn1c(N2CCN(C(=O)C34CC5CC(CC(C5)C3)C4)CC2)nc2ccccc21	16	-2	-2.4	-0.21	19	65*
O=S(=O)(N1CCOCC1)n1c(Cc2ccccc2)nc2ccccc21	-6	8	-1.6	0.19	8	25
COc1ccc(N2Cc3cccc(C(=O)N4CCN(C(=O)c5ccco5)CC4)c3C2=O)cc1	-5	0	0.52	.	1	-13
COc1cccc(C2CC(c3cccc(C)c3)n3ncnc3N2)c1 (configuration not stated)	-3	0	0.31	.	0	22
c1ccc(Cc2nnc(-c3ccccc3)o2)cc1	14	6	-5.5*	-1.4	-10	1
Cc1nn(-c2ccccc2)c(C)c1C(=O)Nc1nnc(-c2ccco2)o1	2	3	-0.33	0.68	-4	65*
CC(C)c1nc(N2CCN(C(=O)c3ccco3)CC2)c2c3c(sc2n1)CCCC3	4	3	-2.3	-0.78	18	79*
CC(=O)c1c(C(C)=O)c(C)n(C2CCCCC2)c1C	.	.	-0.18	2.2	.	.
CC(C)CCNC(=O)Cn1c(NCCC(C)C)nc2c1c(=O)n(C)c(=O)n2C	.	.	1.3	.	.	-3
Cc1cc(C)n(CC(O)Cn2c3ccc(Cl)cc3c3cc(Cl)ccc32)c(=O)n1 (configuration not stated)	99*	-11	-1.3	-1.4	99*	.
O=S(=O)(c1ccc(NC2CCCc3ccccc32)nc1)N1CCOCC1 (configuration not stated)	-9	-3	-1.7	0.76	11	6
Cc1cc(C)c2cc(CN(CCO)C(c3nnnn3Cc3ccc(F)cc3)C(C)C)c(=O)[nH]c2c1 (configuration not stated)	-5	-6	-0.67	.	11	70*
CSc1nc2cc(Oc3cccc(Cl)c3Cl)c(Cl)cc2[nH]1	.	.	-0.31	.	.	.
CCCOc1ccc(N2C(=O)CC(N3CCC(c4nncn4CC)CC3)C2=O)cc1 (configuration not stated)	-11	4	.	-0.45	22	-13
CC(=O)c1c(C(C)=O)c(C)n(NC(=O)c2ccc(Cl)cc2)c1C	31*	-1	1.9	0.04	23	.
Cc1ccc(S(=O)(=O)NC(CC(=O)n2nc(C)cc2C)c2ccccc2)cc1 (configuration not stated)	-5	0	-6.3*	-0.84	35*	.
CCCc1ccc(Oc2c(-c3ccc(O)c(C)c3O)n[nH]c2C)cc1	80*	10	-1.7	-1.1	65*	48
Cc1cccc(C)c1N1C(=O)C2ON(c3ccccc3)C(c3ccncc3)C2C1=O (configuration not stated)	102*	7	-1.3	-0.35	91*	0
COc1cccc(-n2c(SCc3cc(=O)oc4cc(O)c(O)cc34)nc3ccccc3c2=O)c1	.	.	.	-2.6	.	.
CCc1c(C#N)c(SCCC(=O)Nc2ccc(F)cc2)nc2c1C(=O)CC(C)(C)C2	-12	-17	-1.9	-3.2*	10	.

Screening data (PubChem BioAssay)
